Assay [1] deals with Pichia kudriavzevii. Briefly: Antimicrobial activity against Candida krusei after 48 hrs by Etest. Format: functional.
Assay [2] concerns Candida parapsilosis. In words: Antimicrobial activity against Candida parapsilosis after 48 hrs by Etest. Particulars: Lodderomyces parapsilosis. Format: functional.
Assay [3] concerns Kluyveromyces marxianus. In words: Antimicrobial activity against Candida kefyr after 48 hrs by 50% endpoint M27-A2 method. In kind it is functional.
Assay [4] relates to Candida parapsilosis. Briefly: Antimicrobial activity against Candida parapsilosis after 48 hrs by 50% endpoint M27-A2 method. Format: functional. The note with it: Lodderomyces parapsilosis.
The test system of assay [5] is Candida albicans. Briefly: Antimicrobial activity against Candida albicans isolate C at 0.5 ug/ml after 48 hrs by agar dilution method. Format: functional, organism-based. The method in brief:
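Sabouraud agar wells contained caspofungin 0, 0.5, 1 or 2 µg/ml, or anidulafungin 0, 0.003, 0.125 or 0.5 µg/ml. Isolates were subcultured 2 days on CHROMagar. Suspensions of 1–5 × 10^6 CFU/ml in sterile water were diluted 1,500-fold, and 5 µl (about 3–15 cells) was spread per well. Growth was scored.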
(In general: In agar dilution, organisms are placed on agar that contains the substance at set levels.)

The subject of assay [6] is Candida albicans. Briefly: Antimicrobial activity against Candida albicans isolate S obtained from blood culture of patient 4 days after admission by EUCAST microdilution method. Format: functional. The note with it: 96 h. The method in brief:
(§1)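 EUCAST broth microdilution, plates read spectrophotometrically at 490 nm. MIC is the lowest dilution giving 50% growth inhibition. C. krusei […] control included in each run.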

Assay [7] deals with Candida albicans. In words: Antimicrobial activity against Candida albicans obtained from urine of patient 29 days after admission by EUCAST microdilution method. In kind it is functional. The note with it: 696 h. The method in brief: as §1
(In general: Broth dilution looks for growth in wells or tubes with falling amounts of substance.)

Assay [8] deals with Candida albicans. In words: Antimicrobial activity against Candida albicans isolate R at 5 ug/ml grown on RPMI 1640 medium after 48 hrs by disk diffusion method. Format: functional. The method in brief: (§2)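 Disk diffusion on 90-mm RPMI 1640 with 2% glucose agar or on Mueller-Hinton agar. Plates were swabbed in three directions with a yeast suspension of 1–5 × 10^6 cells/ml. Paper disks (6 mm) held 1, 5 or 25 µg drug. Zone diameters were read at 24 and 48 h; values are means of two experiments.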
(In agar diffusion tests the substance spreads into inoculated agar from a disc or well.)

In assay [9] the test system is Candida albicans. In words: Antimicrobial activity against Candida albicans isolate R at 1 ug/ml grown on Muller-Hinton agar medium after 48 hrs by disk diffusion method. Format: functional. The method in brief: as §2
Assay [10] has as its system Candida albicans. In words: Antimicrobial activity against Candida albicans isolate S at 1 ug/ml grown on RPMI 1640 medium after 24 hrs by disk diffusion method. In kind it is functional. The method in brief:
as §2

In assay [11] the test system is Candida albicans. In words: Antimicrobial activity against Candida albicans isolate S at 25 ug/ml grown on Muller-Hinton agar medium after 24 hrs by disk diffusion method. In kind it is functional. The method in brief: as §2
Assay [12] relates to Pichia kudriavzevii. In words: Antimicrobial activity against Candida krusei after 48 hrs.
Assay [13] has as its system Candida tropicalis. Briefly: Antimicrobial activity against Candida tropicalis after 48 hrs.

≈ marks a conversion by molar mass, not a printed value. Calls of active or inactive are those of the source.

In the case of `CC[C@H](C)C[C@H](C)CCCCCCCCC(=O)N[C@H]1C[C@@H](O)[C@@H](NCCN)NC(=O)[C@@H]2[C@@H](O)CCN2C(=O)[C@H]([C@H](O)CCN)NC(=O)[C@H]([C@H](O)[C@@H](O)c2ccc(O)cc2)NC(=O)[C@@H]2C[C@@H](O)CN2C(=O)[C@H]([C@@H](C)O)NC1=O` [CASPOFUNGIN], the MIC90 was found to be 1 µg/mL (≈ 0.915 µM) in assay [1]; 2 µg/mL (≈ 1.83 µM) in assay [2]; 1 µg/mL (≈ 0.915 µM) in assay [3]; 2 µg/mL (≈ 1.83 µM) in [4]; 1 µg/mL (≈ 0.915 µM) in assay [12]; 0.5 µg/mL (≈ 0.457 µM) in assay [13]. Moreover, in assay [5], the “growth inhibition (GI)” value is “Active”. The MIC in [6] and in [7] was 0.25 µg/mL (≈ 0.229 µM) throughout. Further, the “inhibition zone (IZ)” value amounted to 6.2 mm in [8], 6.1 mm in assay [9], 10.7 mm in [10] and 23.3 mm in assay [11].

For orientation: MIC90 means the lowest concentration that inhibits either 90% of growth or 90% of the strains tested, depending on the study. A lower MIC90 goes with higher susceptibility. As usually defined, the MIC is the smallest concentration in the dilution series that meets the test's criterion for growth inhibition. A low value points to a more susceptible organism.

The record behind these values is ChEMBL document CHEMBL1629654, “Breakthrough Aspergillus fumigatus and Candida albicans double infection during caspofungin treatment: laboratory characteristics and implication for susceptibility testing” (2009).
